Activity calls are given as the source filed them. The rule behind the calls is not given here.
Experiments:
[1] = Antiviral activity against Hepatitis B virus subtype adw2 infected in human HuH7 cells assessed as reduction in HBcAg level at 10 ug/ml after 2 days by immunoblot method relative to control; type: functional
How it was run: (§1)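 Huh7 cells were transfected with pHBV1.2 (1.2-fold HBV adw2 genome) for 2 days, then exposed to 2.5, 5 or 10 μg/mL for another 2 days. Whole-cell protein was extracted with protease inhibitors. SHBs, HBcAg and HBx were detected by immunoblot, with α-tubulin for comparison.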

Huh-7 [2] = assay: Decrease in NF-kB p50 protein expression in human HuH7 cells transfected with pHBV1.2 at 5 ug/ml after 2 days by immunoblot method relative to control; type: functional
How it was run: (§2)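 Huh7 cells were transfected with pHBV1.2 for 2 days, then treated at 2.5, 5 or 10 μg/mL for another 2 days. Whole-cell protein was extracted with protease inhibitors. NF-κB p65/p50, phospho-p65, IKKα/β and IκBα/phospho-IκBα were detected by immunoblot. Blots are representative of three experiments.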

Huh-7 [3] = assay: Effect on NF-kB p50 protein expression in human HuH7 cells transfected with pHBV1.2 at 2.5 ug/ml after 2 days by immunoblot method relative to control; type: functional
How it was run: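 HBV adw2 genome plasmid pHBV1.2 transfected into Huh7 for 2 days, then 2.5, 5 or 10 μg/mL for another 2 days. Whole-cell protein extracted with protease inhibitors, then SDS-PAGE immunoblot for NF-κB and MAPK pathway proteins. Blots are representative of three sets of experiments.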

Huh-7 [4] = assay: Decrease in IKKbeta protein expression in human HuH7 cells transfected with pHBV1.2 at 2.5 ug/ml after 2 days by immunoblot method relative to control; type: functional; how it was run: as §2
Huh-7 [5] = assay: Decrease in IKKbeta protein expression in human HuH7 cells transfected with pHBV1.2 at 5 ug/ml after 2 days by immunoblot method relative to control; type: functional; how it was run: as §2
[6] = Selectivity index, ratio of TC50 for human HepG2.2.15 cells to IC50 for Hepatitis B virus subtype adw2 infected in human HepG2.2.15 cells assessed as inhibition of HBeAg secretion
Homo sapiens = species: Homo sapiens; assay: Decrease in SAPK/JNK phosphorylation in human HuH7 cells transfected with pHBV1.2 at 2.5 to 10 ug/ml after 2 days by immunoblot method
Huh-7 [7] = assay: Decrease in NF-kB p65 protein expression in human HuH7 cells transfected with pHBV1.2 at 5 ug/ml after 2 days by immunoblot method relative to control; type: functional; how it was run: as §2
[8] = Antiviral activity against Hepatitis B virus subtype adw2 infected in human HuH7 cells assessed as reduction in HBx level at 10 ug/ml after 2 days by immunoblot method relative to control; type: functional; how it was run: as §1
[9] = test system: Hepatitis B virus subtype adw2; assay: Antiviral activity against Hepatitis B virus subtype adw2 infected in human HuH7 cells assessed as inhibition of viral DNA replication after 3 days by RT-PCR method; type: functional, cell-based
How it was run: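 HBV-expressing Huh7 cells were dosed at 2.5, 5 or 10 μg/mL for 3 days. Viral DNA was isolated from virion particles in the conditioned medium and quantified by real-time PCR. Mean ± SD, n = 3, compared with untreated cells.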

Hepatitis B virus = assay: Decrease in HBV preS promoter activity infected in human HuH7 cells cotransfected with pHBV1.2 at 10 ug/ml after 24 hrs by luciferase reporter gene assay; type: cell-based
How it was run: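 Huh7 cells were seeded for 24 h, then cotransfected with pHBV1.2, pRLSV40 and a pGL4.17-based Core (nt 1636-1851), S (nt 3114-220), PreS (nt 2438-2855) or X (nt 1071-1357) promoter-luciferase construct for 24 h. Cells were then treated at 10 μg/mL for 24 h and lysates were assayed for luciferase. Mean ± SD, n = 3.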

[10] = Antiviral activity against Hepatitis B virus subtype adw2 infected in human HuH7 cells assessed as inhibition of viral DNA replication by RT-PCR method; type: functional, cell-based; conditions: Huh-7
[11] = target: Mitogen-activated protein kinase; ERK1/ERK2 (Homo sapiens) (UniProt P27361+P28482); assay: Decrease in ERK1/2 phosphorylation in human HuH7 cells transfected with pHBV1.2 at 2.5 to 10 ug/ml after 2 days by immunoblot method
[12] = target: Transcription factor p65 (Homo sapiens) (UniProt Q04206); assay: Decrease in NF-kB p65 phosphorylation in human HuH7 cells transfected with pHBV1.2 at 5 ug/ml after 2 days by immunoblot method relative to control; type: cell-based; how it was run: as §2
[13] = test system: Hepatitis B virus subtype adw2; assay: Antiviral activity against Hepatitis B virus subtype adw2 infected in human HuH7 cells assessed as inhibition of HBsAg secretion after 3 days by EIA; type: functional, cell-based
How it was run: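 HBV-expressing Huh7 cells were given 2.5, 5 or 10 μg/mL for 3 days. HBsAg and HBeAg in the conditioned medium were measured by enzyme immunoassay. Mean ± SD, n = 3, compared with untreated cells.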

[14] = Antiviral activity against Hepatitis B virus subtype adw2 infected in human HuH7 cells assessed as reduction in HBcAg level at 5 ug/ml after 2 days by immunoblot method relative to control; type: functional; how it was run: as §1
[15] = target: Transcription factor p65 (Homo sapiens) (UniProt Q04206); assay: Decrease in NF-kB p65 phosphorylation in human HuH7 cells transfected with pHBV1.2 at 10 ug/ml after 2 days by immunoblot method relative to control; type: cell-based; how it was run: as §2
Huh-7 [16] = assay: Decrease in IKKbeta protein expression in human HuH7 cells transfected with pHBV1.2 at 10 ug/ml after 2 days by immunoblot method relative to control; type: functional; how it was run: as §2
Huh-7 [17] = assay: Decrease in IKKalpha protein expression in human HuH7 cells transfected with pHBV1.2 at 10 ug/ml after 2 days by immunoblot method relative to control; type: functional; how it was run: as §2
[18] = Antiviral activity against Hepatitis B virus subtype adw2 infected in human HuH7 cells assessed as reduction in HBcAg level at 2.5 ug/ml after 2 days by immunoblot method relative to control; type: functional; how it was run: as §1
[19] = target: T1, NF-kappa-B inhibitor alpha (Homo sapiens) (UniProt P25963); assay: Decrease in IKBalpha phosphorylation in human HuH7 cells transfected with pHBV1.2 at 10 ug/ml after 2 days by immunoblot method relative to control; type: cell-based; how it was run: as §2
T1 sequence (whole entry): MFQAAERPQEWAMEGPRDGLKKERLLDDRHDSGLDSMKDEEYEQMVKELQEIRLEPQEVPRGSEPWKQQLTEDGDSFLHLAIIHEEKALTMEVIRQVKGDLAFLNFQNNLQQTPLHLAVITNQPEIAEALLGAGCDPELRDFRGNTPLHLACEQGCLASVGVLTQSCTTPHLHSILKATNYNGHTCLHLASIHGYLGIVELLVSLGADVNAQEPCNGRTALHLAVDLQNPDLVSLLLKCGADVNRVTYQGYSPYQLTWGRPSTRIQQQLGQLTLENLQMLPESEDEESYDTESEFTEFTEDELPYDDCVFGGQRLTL

Huh-7 [20] = assay: Decrease in p38 MAPK protein expression in human HuH7 cells transfected with pHBV1.2 at 5 ug/ml after 2 days by immunoblot method relative to control

Sequence of Transcription factor p65 (Homo sapiens) (Q04206 whole entry): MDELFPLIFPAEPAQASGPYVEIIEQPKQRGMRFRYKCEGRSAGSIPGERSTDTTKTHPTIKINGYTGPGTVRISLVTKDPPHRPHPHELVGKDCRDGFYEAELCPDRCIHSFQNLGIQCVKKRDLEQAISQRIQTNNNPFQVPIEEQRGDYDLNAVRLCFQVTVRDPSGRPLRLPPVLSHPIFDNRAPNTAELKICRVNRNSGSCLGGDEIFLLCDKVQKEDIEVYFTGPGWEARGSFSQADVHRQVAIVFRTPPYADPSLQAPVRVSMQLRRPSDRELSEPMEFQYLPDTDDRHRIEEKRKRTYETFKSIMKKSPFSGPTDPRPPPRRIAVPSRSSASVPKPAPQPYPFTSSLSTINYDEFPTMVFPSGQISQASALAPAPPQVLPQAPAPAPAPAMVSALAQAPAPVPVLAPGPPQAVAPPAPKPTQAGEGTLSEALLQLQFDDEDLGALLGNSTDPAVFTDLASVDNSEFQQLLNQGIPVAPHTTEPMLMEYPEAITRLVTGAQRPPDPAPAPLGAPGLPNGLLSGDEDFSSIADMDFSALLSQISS
Sequence of Mitogen-activated protein kinase; ERK1/ERK2 (Homo sapiens) (P27361 whole entry, looked up): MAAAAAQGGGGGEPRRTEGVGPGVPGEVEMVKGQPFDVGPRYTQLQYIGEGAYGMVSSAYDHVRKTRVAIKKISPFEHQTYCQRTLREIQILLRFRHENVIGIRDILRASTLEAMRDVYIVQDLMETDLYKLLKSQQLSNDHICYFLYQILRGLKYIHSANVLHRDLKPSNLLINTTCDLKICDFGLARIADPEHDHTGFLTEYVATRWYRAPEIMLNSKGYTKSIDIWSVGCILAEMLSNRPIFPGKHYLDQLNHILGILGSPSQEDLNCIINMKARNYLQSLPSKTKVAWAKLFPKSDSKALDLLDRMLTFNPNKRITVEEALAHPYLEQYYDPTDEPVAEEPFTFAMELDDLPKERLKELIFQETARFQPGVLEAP
Sequence of Mitogen-activated protein kinase; ERK1/ERK2 (Homo sapiens) (P28482 whole entry, looked up): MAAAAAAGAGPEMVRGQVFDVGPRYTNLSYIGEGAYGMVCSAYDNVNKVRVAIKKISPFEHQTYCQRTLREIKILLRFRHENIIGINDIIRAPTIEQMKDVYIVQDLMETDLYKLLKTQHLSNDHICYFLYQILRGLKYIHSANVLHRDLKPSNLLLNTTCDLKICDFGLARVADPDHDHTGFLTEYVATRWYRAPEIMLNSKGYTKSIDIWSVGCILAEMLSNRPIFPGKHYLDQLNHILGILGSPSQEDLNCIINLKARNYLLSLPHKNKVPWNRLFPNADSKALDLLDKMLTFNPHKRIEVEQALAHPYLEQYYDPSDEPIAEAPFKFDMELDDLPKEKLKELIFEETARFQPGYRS

IC50 [10]: 16.9 µM | Activity [11]: Active | fold change (FC) [12]: 0.88 | fold change (FC) [15]: 0.23 | fold change (FC) [19]: 0.25
Compound: C=C1C[C@@]23CC[C@H]4[C@@](C)(CCC[C@@]4(C)NC(=O)NCCCC)[C@@H]2CC[C@]1(O)C3
fold change (FC) [1]: 0.11 | fold change (FC) (Huh-7 [2]): 0.97 | fold change (FC) (Huh-7 [3]): 1.01 | fold change (FC) (Huh-7 [4]): 0.99 | fold change (FC) (Huh-7 [5]): 0.97 | selectivity ratio [6]: 47.7 | Activity (Homo sapiens): Active | fold change (FC) (Huh-7 [7]): 0.88 | fold change (FC) [8]: 0.15 | inhibition [9]: Dose-dependent effect | Activity (Hepatitis B virus): Active | inhibition [13]: Dose-dependent effect | fold change (FC) [14]: 0.81 | fold change (FC) (Huh-7 [16]): 0.33 | fold change (FC) (Huh-7 [17]): 0.46 | fold change (FC) [18]: 0.78 | fold change (FC) (Huh-7 [20]): 0.98

Source: ChEMBL document CHEMBL3997773, “Synthesis of C-4-Substituted Steviol Derivatives and Their Inhibitory Effects against Hepatitis B Virus” (J Nat Prod, 2016)
